Assay results: PMC4372299 (Molecular imaging and biology : MIB : the official …, 2014)

Tests used:
TSPO [1] = conditions: cited from earlier work; for enhancement in binding affinity compared to DPA-714: TSPO affinity vs DPA-714
TSPO [2] = target: TSPO (Mus musculus, UniProt P50637); experiment: Dynamic PET accumulation and displacement of [18F]VUIIS1008 in healthy mice; assay type: in vivo
TSPO [3] = target: T1, TSPO (Rattus norvegicus, UniProt P16257); experiment: Pre-blocking PET study with non-radioactive VUIIS1008 in C6 glioma-bearing rats; assay type: in vivo; conditions: pre-blocking with VUIIS1008 10 mg/kg, range of 2 rats
Outline: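 In C6 glioma-bearing Wistar rats, the non-radioactive ligand (10 mg/kg i.v.) was given 5 min before a radiotracer bolus (1.2 ± 0.2 mCi via jugular catheter). Dynamic PET ran for 60 min with a metabolite-corrected arterial input function. Tumour and contralateral normal-brain TACs were fitted to a 2-tissue, 4-parameter model, and the range from 2 rats is reported.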

TSPO [4] = target: T1, TSPO; experiment: Dynamic PET with compartmental modeling in C6 glioma-bearing rats; assay type: in vivo; conditions: for K1 / k2 / k3 / k4: 2-tissue 4-parameter model, n = 5, Mean ± SEM; for %ID/cc (90 min) / K1/k2 / VT=(K1/k2)(1+k3/k4) / k3/k4 (binding potential): C6-glioma bearing rats n = 5, Mean ± SEM
Outline: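 Male Wistar rats (10 weeks, ~300 g) were implanted with 1.0 × 10⁵ C6 cells in the right hemisphere 2 weeks before imaging, then catheterised and localised by T₂ MRI. Radiotracer 1.2 ± 0.2 mCi was given as a jugular bolus for 90-min dynamic PET with CT attenuation correction. Arterial input was TLC metabolite-corrected. Tumour and contralateral-brain TACs were fitted with 1- and 2-tissue models to give K₁–k₄, V_T and BP_ND.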

[5] = challenger 10 mg/kg at scan mid-point (30 min)

## CCc1cc(CC)n2nc(-c3ccc(OCCF)cc3)c(CC(=O)N(CC)CC)c2n1 [VUIIS1008, 2-(5,7-diethyl-2-(4-(2-fluoroethoxy)phenyl)pyrazolo[1,5-a]pyrimidin-3-yl)-N,N-diethylacetamide]
TSPO [1]
  enhancement in binding affinity compared to DPA-714: 36 fold
TSPO [1]; read-out: Ki (binding affinity), TSPO
  Ki: 0.3 nM
TSPO [2]; [5]
  displacement of [18F]VUIIS1008 from myocardium and lung tissue: rapid and significant displacement
  displacement of [18F]VUIIS1008 from renal tissue: partial displacement

## CCc1cc(CC)n2nc(-c3ccc(OCC[18F])cc3)c(CC(=O)N(CC)CC)c2n1 [[^18F]VUIIS1008, 2-(5,7-diethyl-2-(4-(2-[^18F]fluoroethoxy)phenyl)pyrazolo[1,5-a]pyrimidin-3-yl)-N,N-diethylacetamide]
TSPO [3]; normal brain
  K1/k2: 0.059 – 0.061
  VT=(K1/k2)(1+k3/k4): 0.380 – 0.615
  k3/k4 (binding potential): 4.888 – 13.507
TSPO [3]; tumor
  K1/k2: 0.124 – 0.143
  VT=(K1/k2)(1+k3/k4): 0.618 – 0.767
  k3/k4 (binding potential): 3.972 – 4.368
TSPO [4]; C6 glioma-bearing rats
  VT ratio between tumor and normal brain: 6.0
TSPO [4]; C6 glioma-bearing rats, n = 6
  clearance of tracer from plasma: cleared rapidly
TSPO [4]; normal brain
  K1: 0.881 ± 0.392
  k2: 2.078 ± 1.666
  k3: 0.172 ± 0.070
  k4: 0.037 ± 0.004
  %ID/cc (90 min): 0.103 ± 0.031 %ID/cc
  K1/k2: 0.86 mL/g
  VT=(K1/k2)(1+k3/k4): 4.210 ± 1.612
  k3/k4 (binding potential): 4.435 ± 1.387
TSPO [4]; normal brain, listed as 18F-VUIIS1008
  K1/k2: 0.855 ± 0.325 mL/g
TSPO [4]; tumor (C6 glioma)
  K1: 0.709 ± 0.306
  k2: 0.442 ± 0.101
  k3: 0.113 ± 0.013
  k4: 0.009 ± 0.002
TSPO [4]; tumor
  %ID/cc (90 min): 0.310 ± 0.051 %ID/cc
  K1/k2: 1.90 mL/g
  VT=(K1/k2)(1+k3/k4): 25.224 ± 10.035
  k3/k4 (binding potential): 12.63
TSPO [4]; tumor, listed as 18F-VUIIS1008
  K1/k2: 1.902 ± 0.816 mL/g
  k3/k4 (binding potential): 12.634 ± 1.406
TSPO [1]
  enhancement in binding affinity compared to DPA-714: approximately 36 fold
TSPO [2]; dynamic PET
  binding reversibility in healthy, TSPO-rich tissues: reversible binding
